Calls of active or inactive are those of the source. No cut-off for these calls is given here.
Tests used:
[1] = molecular target: T1, Orphan methyltransferase M.SssI (Spiroplasma monobiae, UniProt P15840); test: Competitive inhibition of Spiroplasma sp. MQ1 SssI methyltransferase using pUC18 as substrate measured for 10 mins by Dixon plot analysis
Procedure, shortened: (§1)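 M.SssI reaction in 10 mM Tris-HCl pH 7.9 with 50 mM NaCl, 10 mM DTT, 2 mM [3H]CH3-SAM, 1 U enzyme and pUC18 plasmid (0.1, 0.5 or 1 µg). Run at 37 °C for 1, 3, 5 and 10 min with inhibitor present to get initial rates V0 (nM/min). Ki taken from Dixon plot. Reactions repeated twice.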

[2] = molecular target: T1, Orphan methyltransferase M.SssI; test: Uncompetitive inhibition of Spiroplasma sp. MQ1 SssI methyltransferase using pUC18 as substrate measured for 10 mins by Cornish-Bowden's plot analysis
Procedure, shortened: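 M.SssI reaction in 10 mM Tris-HCl pH 7.9 with 50 mM NaCl, 10 mM DTT, 2 mM [3H]CH3-SAM, 1 U enzyme and pUC18 (0.1, 0.5 or 1 µg). Run at 37 °C for 1–10 min to get V0. Ki' obtained by Cornish-Bowden method, plotting S/V against inhibitor concentration. Duplicates.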

[3] = molecular target: T2, DNA (cytosine-5)-methyltransferase 1 (Homo sapiens, UniProt P26358); test: Inhibition of DNMT1 in human HeLa cells assessed as 2'-deoxyadenosine phosphate level by two-dimensional thin layer chromatography analysis; assay type: cell-based; settings: in the assay text read “5-methylcytosine level” for “2'-deoxyadenosine phosphate level”
T2 sequence (P26358 whole entry): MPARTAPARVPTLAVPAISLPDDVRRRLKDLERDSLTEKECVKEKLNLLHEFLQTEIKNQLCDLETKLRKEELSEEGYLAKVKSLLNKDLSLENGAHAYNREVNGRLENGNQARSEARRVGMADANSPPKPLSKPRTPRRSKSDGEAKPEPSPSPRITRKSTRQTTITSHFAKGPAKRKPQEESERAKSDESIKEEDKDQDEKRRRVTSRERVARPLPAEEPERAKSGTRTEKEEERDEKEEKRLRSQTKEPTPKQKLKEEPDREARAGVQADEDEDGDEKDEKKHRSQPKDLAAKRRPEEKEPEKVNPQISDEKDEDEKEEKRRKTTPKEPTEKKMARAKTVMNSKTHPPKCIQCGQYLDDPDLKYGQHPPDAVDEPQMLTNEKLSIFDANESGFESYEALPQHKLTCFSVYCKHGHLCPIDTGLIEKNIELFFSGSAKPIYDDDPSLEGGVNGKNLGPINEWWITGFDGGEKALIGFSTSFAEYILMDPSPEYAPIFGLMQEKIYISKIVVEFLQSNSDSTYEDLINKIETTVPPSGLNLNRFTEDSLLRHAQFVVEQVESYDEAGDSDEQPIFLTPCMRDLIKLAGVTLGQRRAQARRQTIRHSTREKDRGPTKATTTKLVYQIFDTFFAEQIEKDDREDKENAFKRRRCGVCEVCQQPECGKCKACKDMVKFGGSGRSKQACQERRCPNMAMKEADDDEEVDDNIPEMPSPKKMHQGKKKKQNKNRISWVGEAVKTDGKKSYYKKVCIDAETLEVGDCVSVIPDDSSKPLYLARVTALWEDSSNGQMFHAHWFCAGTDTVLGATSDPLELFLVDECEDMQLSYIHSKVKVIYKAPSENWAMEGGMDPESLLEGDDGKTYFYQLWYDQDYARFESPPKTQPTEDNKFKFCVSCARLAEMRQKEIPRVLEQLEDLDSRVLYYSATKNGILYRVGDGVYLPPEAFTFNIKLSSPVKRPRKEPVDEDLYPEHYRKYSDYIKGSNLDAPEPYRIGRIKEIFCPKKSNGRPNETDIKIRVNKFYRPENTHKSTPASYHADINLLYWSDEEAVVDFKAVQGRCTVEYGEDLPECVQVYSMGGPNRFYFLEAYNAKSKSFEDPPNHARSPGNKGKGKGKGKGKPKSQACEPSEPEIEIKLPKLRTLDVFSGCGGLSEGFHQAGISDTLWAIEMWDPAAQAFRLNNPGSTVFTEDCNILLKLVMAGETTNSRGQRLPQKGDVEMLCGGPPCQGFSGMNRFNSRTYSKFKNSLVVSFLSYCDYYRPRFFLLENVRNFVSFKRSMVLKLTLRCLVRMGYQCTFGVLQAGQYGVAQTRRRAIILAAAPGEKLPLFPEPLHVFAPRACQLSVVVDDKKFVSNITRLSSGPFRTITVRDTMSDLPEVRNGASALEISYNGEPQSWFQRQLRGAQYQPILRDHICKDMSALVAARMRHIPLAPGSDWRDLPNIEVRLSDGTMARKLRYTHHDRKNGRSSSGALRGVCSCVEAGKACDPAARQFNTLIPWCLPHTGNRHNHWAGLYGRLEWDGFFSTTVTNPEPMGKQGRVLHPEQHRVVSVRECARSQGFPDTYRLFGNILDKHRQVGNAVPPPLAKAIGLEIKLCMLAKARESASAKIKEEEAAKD
Procedure, shortened: (§2)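 HeLa (RPMI-1640) and HEK293 (DMEM) cells, medium with 10% FBS, antibiotics and vitamin mix. Seeded at 1.25 × 10⁵ per well and exposed 72 h at 37 °C, 5% CO2 to 1, 10 or 100 µM. DNA digested with micrococcal nuclease and spleen phosphodiesterase, then 5'-labelled with [γ-32P]ATP and T4 polynucleotide kinase. 3'-phosphate removed with nuclease P1. Nucleotides resolved by 2D cellulose TLC. Methylation given as m5C/(m5C+dC+dT) × 100.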

[4] = molecular target: T2, DNA (cytosine-5)-methyltransferase 1; test: Inhibition of DNMT1 in human HeLa cells assessed as 2'-deoxytymidine phosphate level by two-dimensional thin layer chromatography analysis; assay type: cell-based; procedure, shortened: as §2
[5] = molecular target: T2, DNA (cytosine-5)-methyltransferase 1; test: Inhibition of DNMT1 in human HeLa cells assessed as 2'-deoxycytosine phosphate level by two-dimensional thin layer chromatography analysis; assay type: cell-based; procedure, shortened: as §2
HeLa = test: Inhibition of DNA methylation in human HeLa cells assessed as reduction of 5-methylcytosine level using [gamma-32P]ATP after 72 hrs; assay type: functional, cell-based; procedure, shortened: as §2
[6] = molecular target: T2, DNA (cytosine-5)-methyltransferase 1; test: Inhibition of DNMT1 in human HeLa cells assessed as 5-methyl-2'-deoxycytosine phosphate level by two-dimensional thin layer chromatography analysis; assay type: cell-based; procedure, shortened: as §2
HEK293 = test: Inhibition of DNA methylation in human HEK293 cells assessed as reduction of 5-methylcytosine level using [gamma-32P]ATP after 72 hrs; assay type: cell-based; settings: HEK293, 72 h; procedure, shortened: as §2
[7] = molecular target: T2, DNA (cytosine-5)-methyltransferase 1; test: Inhibition of DNMT1 in human HeLa cells assessed as 2'-deoxyguanosine phosphate level by two-dimensional thin layer chromatography analysis; assay type: cell-based; procedure, shortened: as §2
[8] = molecular target: T2, DNA (cytosine-5)-methyltransferase 1; test: Inhibition of DNMT1 in human HeLa cell nuclear extract assessed as methylated substrate level at 10 uM by ELISA
Procedure, shortened: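 HeLa nuclear extract (cells grown to 80% confluency; protein by Bradford) with hemimethylated DNA substrate, incubated 1 h with or without inhibitor. Methylated product detected by ELISA with anti-5-methylcytosine antibody, colorimetric read-out at 450 nm. Each experiment repeated twice.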

[9] = molecular target: T1, Orphan methyltransferase M.SssI; test: Inhibition of Spiroplasma sp. MQ1 SssI methyltransferase-mediated DNA cytosine methylation using pUC18 as substrate and [3H]CH3-SAM measured up to 10 mins
Procedure, shortened: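 Tritium-incorporation assay with SssI methyltransferase, pUC18 plasmid (0.1–1 µg) and 2 mM [3H]CH3-SAM. Buffer is 10 mM Tris-HCl pH 7.9, 50 mM NaCl, 10 mM DTT. Sampled at 1, 3, 5 and 10 min at 37 °C to give initial velocity V0. Reactions done twice.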

[10] = molecular target: T2, DNA (cytosine-5)-methyltransferase 1; test: Inhibition of DNMT1 in human HeLa cell nuclear extract assessed as methylated substrate level by ELISA
[11] = molecular target: T1, Orphan methyltransferase M.SssI; test: Non-competitive inhibition of Spiroplasma sp. MQ1 SssI methyltransferase using pUC18 as substrate measured for 10 mins by Dixon plot analysis; procedure, shortened: as §1
[12] = molecular target: T2, DNA (cytosine-5)-methyltransferase 1; test: Inhibition of DNMT1 in human HeLa cell nuclear extract assessed as methylated substrate level at 100 uM by ELISA

T1 sequence (P15840 whole entry): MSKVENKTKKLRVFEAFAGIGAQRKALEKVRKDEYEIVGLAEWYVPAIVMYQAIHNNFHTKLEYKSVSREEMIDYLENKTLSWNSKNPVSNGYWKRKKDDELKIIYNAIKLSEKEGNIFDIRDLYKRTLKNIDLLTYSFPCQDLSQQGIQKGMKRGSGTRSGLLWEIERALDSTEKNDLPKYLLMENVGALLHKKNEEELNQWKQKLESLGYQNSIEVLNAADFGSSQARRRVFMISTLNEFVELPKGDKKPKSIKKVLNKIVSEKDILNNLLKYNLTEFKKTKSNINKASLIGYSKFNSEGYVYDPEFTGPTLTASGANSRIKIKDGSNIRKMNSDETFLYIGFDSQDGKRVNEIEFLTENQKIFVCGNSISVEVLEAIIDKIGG

`Cc1ccc(CNc2cc[nH]c(=O)n2)cc1` gave a Ki [1] of 26 µM.

For `O=c1nc(NCc2ccc(CO)o2)cc[nH]1`, the Ki [1] was 700 µM.

`Cc1cn([C@H]2C[C@H](O)[C@@H](CO)O2)c(=O)nc1NCc1ccco1` showed a Ki [1] of 250 µM.

With `O=C1N=C(NCc2ccccc2)NCN1` the Ki [1] was 20 µM.

`CCC/C=N/c1cc[nH]c(=O)n1` showed a Ki [2] of 800 µM.

For `Cc1c[nH]c(=O)nc1NCc1ccccc1`, the Ki [1] was 3.6 µM.

Work on `O=c1nc(NCc2cccnc2)cc[nH]1` yielded a Ki [1] of 400 µM.

For `O=c1nc(NCc2ccccc2)cc[nH]1`, the inhibition [3] was “Active”, the inhibition [4] was “Active” and the inhibition [5] was “Active”. The Ki [1] was 10 µM, the IC50 (HeLa) was 31 µM and the inhibition [6] was “Active”. The IC50 (HEK293) was greater than 100 µM and the inhibition [7] was “Active”.

In the case of `O=c1nc(NCc2ccco2)cc[nH]1`, the Ki [1] is reported as 70 µM.

`CC/C=N/c1cc[nH]c(=O)n1` was tested, and the Ki [2] was 3400 µM.

`O=C(O[C@@H]1Cc2c(O)cc(O)cc2O[C@@H]1c1cc(O)c(O)c(O)c1)c1cc(O)c(O)c(O)c1` [EPIGALOCATECHIN GALLATE] showed a Ki [1] of 0.028 µM and an inhibition [8] of 42%.

Compound `CCNc1cc[nH]c(=O)n1` has a Ki [2] of 6000 µM.

For `O=c1ncc(CS(=O)(=O)O)c(NCc2ccco2)[nH]1`, the Ki [1] was 112 µM.

In the case of `C/C=N/c1cc[nH]c(=O)n1`, the Ki [2] is reported as 5600 µM.

Compound `O=c1nc(NCc2ccccc2)c(CO)c[nH]1` has a Ki [1] of 135 µM.

Work on `CCCCNc1ccnc(=O)[nH]1` yielded a Ki [2] of 1000 µM.

For `Nc1nc[nH]c(=O)n1`, the Ki [1] was 5500 µM.

In the case of `O=Cc1cnc(=O)[nH]c1NCc1ccccc1`, the Ki [1] is reported as 35 µM.

For `CC(=O)OCc1c[nH]c(=O)nc1NCc1ccco1`, the Ki [1] was 50 µM.

`O=C1N=C(NCc2ccco2)NCN1` was tested, and the inhibition [3] was “Active”, the inhibition [4] was “Active” and the IC50 [9] was 2.73 µM. For the same compound, the inhibition [5] was “Active”, the IC50 [10] was 22 µM and the inhibition [10] was “Dose-dependent effect”. The Ki [1] was 0.7 µM, the inhibition [8] was 55% and the IC50 (HeLa) was 26 µM. The inhibition [6] was “Active”, the IC50 (HEK293) was 75 µM and the inhibition [7] was “Active”.

`O=c1nc(NCc2ccco2)ccn1[C@H]1C[C@H](O)[C@@H](CO)O1` gave a Ki [1] of 170 µM.

For `CC(=O)OCc1c[nH]c(=O)nc1NCc1ccccc1`, the Ki [1] was 23 µM.

With `Cc1ccc(S(=O)(=O)Nc2cc[nH]c(=O)n2)cc1` the Ki [1] was 550 µM.

`O=c1nc(NCc2ccco2)c(CO)c[nH]1` was tested, and the Ki [1] was 440 µM.

With `Cc1c[nH]c(=O)nc1NCc1ccco1` the Ki [1] was 15 µM, the IC50 (HeLa) was 88 µM and the IC50 (HEK293) was greater than 100 µM.

For `O=c1nc(NCc2ccccc2[N+](=O)[O-])cc[nH]1`, the Ki [11] was 6400 µM.

Work on `O=C(O)[C@H](Cc1c[nH]c2ccccc12)N1C(=O)c2ccccc2C1=O` yielded a Ki [1] of 0.23 µM and an inhibition [12] of 11%.

Compound `O=c1ncc(CS(=O)(=O)O)c(NCc2ccccc2)[nH]1` has a Ki [1] of 33 µM.

For `O=Cc1c[nH]c(=O)nc1NCc1ccco1`, the Ki [1] was 83 µM.

Work on `CCCCNCc1c[nH]c(=O)nc1NCc1ccco1` yielded a Ki [1] of 960 µM.
